{
  "source": "ChEMBL document CHEMBL4316593",
  "about": "(Eur J Med Chem, 2019)",
  "key": {"U-87 MG [1]": {"tested_on": "U-87 MG", "assay": "Induction of DNA damage in human U87 cells assessed as change in BRIP1 gene expression at cytotoxic IC50 measured after 48 hrs […] relative to control", "type": "functional, U-87MG ATCC", "summary_of_the_method": "(§1)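 U87 expression profiling. Cells incubated 48hrs at 37°C, 5% CO₂ with the IC₅₀ concentration, alongside a cisplatin and an untreated control, in triplicate. RNA was isolated by one common protocol and profiled. DEGs were called with DESeq2 (q < 0.05, fold change > 1.5) and expressed as fold change versus untreated.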"}, "U-87 MG [2]": {"tested_on": "U-87 MG", "assay": "Cell cycle arrest in human U87 cells assessed as change in E2F2 gene expression at cytotoxic IC50 measured after 48 hrs […] relative to control", "type": "functional, U-87MG ATCC", "summary_of_the_method": "as §1"}, "[3]": {"assay": "Inhibition of RTK/PI3K/AKT/mTOR signaling in human U87 cells assessed as up regulation of RPS14 gene expression at cytotoxic IC50 measured after 48 hrs relative to control", "type": "cell-based", "conditions": "U-87MG ATCC", "summary_of_the_method": "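U87 cells were exposed for 48 hrs at 37°C under 5% CO₂, with cisplatin and untreated controls, all in triplicate. RNA was isolated by the same protocol for every sample and expression profiled from mapped reads. Differential expression against untreated cells was called in DESeq2 (q-value < 0.05, fold change > 1.5).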"}, "[4]": {"assay": "Inhibition of RTK/PI3K/AKT/mTOR signaling in human U87 cells assessed as down regulation of CMTM3 gene expression at cytotoxic IC50 measured after 48 hrs relative to control", "type": "cell-based", "conditions": "U-87MG ATCC", "summary_of_the_method": "(§2)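 U87 cells grown in MEM with 10% FBS at 37°C, 5% CO2. Cells exposed to IC50 of test compound for 48 hrs, alongside untreated and cisplatin controls, each condition in triplicate. RNA isolated and profiled; differential expression called with DESeq2 (q-value < 0.05, fold change > 1.5), fold change versus untreated.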"}, "[5]": {"assay": "Inhibition of RTK/PI3K/AKT/mTOR signaling in human U87 cells assessed as down regulation of MAP2 gene expression at cytotoxic IC50 measured after 48 hrs relative to control", "type": "cell-based", "conditions": "U-87MG ATCC", "summary_of_the_method": "(§3)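 Cells were exposed for 48hrs at 37°C in humidified 5% CO₂ to the compound at its previously determined IC₅₀, with Cisplatin at its IC₅₀ and an untreated negative control alongside. Each condition was run in triplicate. RNA was isolated from all samples by the same protocol. Genes were called differentially expressed by DESeq2 at q-value < 0.05 and fold change > 1.5.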"}, "[6]": {"assay": "Inhibition of RTK/PI3K/AKT/mTOR signaling in human U87 cells assessed as down regulation of USP47 gene expression at cytotoxic IC50 measured after 48 hrs relative to control", "type": "cell-based", "conditions": "U-87MG ATCC", "summary_of_the_method": "as §3"}, "U-87 MG [7]": {"tested_on": "U-87 MG", "assay": "Induction of apoptosis in human U87 cells assessed as change in GADD45B gene expression at cytotoxic IC50 measured after 48 hrs […] relative to control", "type": "functional, U-87MG ATCC", "summary_of_the_method": "as §2"}, "[8]": {"assay": "Inhibition of RTK/PI3K/AKT/mTOR signaling in human U87 cells assessed as up regulation of KDM5B gene expression at cytotoxic IC50 measured after 48 hrs relative to control", "type": "cell-based", "conditions": "U-87MG ATCC", "summary_of_the_method": "as §3"}, "U-87 MG [9]": {"tested_on": "U-87 MG", "assay": "Cytotoxicity against human U87 cells assessed as reduction in cell proliferation measured after 48 hrs by trypan blue dye-based cell counting analysis"}, "[10]": {"assay": "Inhibition of RTK/PI3K/AKT/mTOR signaling in human U87 cells assessed as up regulation of solute carrier family 4 member 2 gene expression at cytotoxic IC50 measured after 48 hrs relative to control", "type": "cell-based", "conditions": "U-87MG ATCC"}, "[11]": {"assay": "Inhibition of RTK/PI3K/AKT/mTOR signaling in human U87 cells assessed as up regulation of QSOX2 gene expression at cytotoxic IC50 measured after 48 hrs relative to control", "type": "cell-based", "conditions": "U-87MG ATCC", "summary_of_the_method": "as §3"}, "U-87 MG [12]": {"tested_on": "U-87 MG", "assay": "Induction of DNA damage in human U87 cells assessed as change in PCNA gene expression at cytotoxic IC50 measured after 48 hrs […] relative to control", "type": "functional, U-87MG ATCC", "summary_of_the_method": "as §1"}, "U-87 MG [13]": {"tested_on": "U-87 MG", "assay": "Induction of DNA damage in human U87 cells assessed as change in E2F7 gene expression at cytotoxic IC50 measured after 48 hrs […] relative to control", "type": "functional, U-87MG ATCC", "summary_of_the_method": "as §1"}, "[14]": {"assay": "Inhibition of RTK/PI3K/AKT/mTOR signaling in human U87 cells assessed as down regulation of TEX14 gene expression at cytotoxic IC50 measured after 48 hrs relative to control", "type": "cell-based", "conditions": "U-87MG ATCC", "summary_of_the_method": "as §3"}, "U-87 MG [15]": {"tested_on": "U-87 MG", "assay": "Cytotoxicity against human U87 cells assessed as reduction in cell proliferation by phase contrast microscopic analysis", "type": "functional, cell-based", "conditions": "U-87MG ATCC"}, "U-87 MG [16]": {"tested_on": "U-87 MG", "assay": "Induction of DNA damage in human U87 cells assessed as change in FANCI gene expression at cytotoxic IC50 measured after 48 hrs […] relative to control", "type": "functional, U-87MG ATCC", "summary_of_the_method": "as §1"}, "U-87 MG [17]": {"tested_on": "U-87 MG", "assay": "Cell cycle arrest in human U87 cells assessed as change in CDK2 gene expression at cytotoxic IC50 measured after 48 hrs […] relative to control", "type": "functional, U-87MG ATCC", "summary_of_the_method": "as §1"}, "[18]": {"assay": "Inhibition of RTK/PI3K/AKT/mTOR signaling in human U87 cells assessed as down regulation of ERCC3 gene expression at cytotoxic IC50 measured after 48 hrs relative to control", "type": "cell-based", "conditions": "U-87MG ATCC", "summary_of_the_method": "as §2"}, "U-87 MG [19]": {"tested_on": "U-87 MG", "assay": "Induction of apoptosis in human U87 cells assessed as change in JUN gene expression at cytotoxic IC50 measured after 48 hrs […] relative to control", "type": "functional, U-87MG ATCC", "summary_of_the_method": "as §2"}, "U-87 MG [20]": {"tested_on": "U-87 MG", "assay": "Cell cycle arrest in human U87 cells assessed as change in SFN gene expression at cytotoxic IC50 measured after 48 hrs […] relative to control", "type": "functional, U-87MG ATCC", "summary_of_the_method": "as §1"}, "U-87 MG [21]": {"tested_on": "U-87 MG", "assay": "Induction of apoptosis in human U87 cells assessed as change in ACTB gene expression at cytotoxic IC50 measured after 48 hrs […] relative to control", "type": "functional, U-87MG ATCC", "summary_of_the_method": "as §2"}, "[22]": {"assay": "Inhibition of RTK/PI3K/AKT/mTOR signaling in human U87 cells assessed as up regulation of platelet derived growth factor C gene expression at cytotoxic IC50 measured after 48 hrs relative to control", "type": "cell-based"}, "U-87 MG [23]": {"tested_on": "U-87 MG", "assay": "Cell cycle arrest in human U87 cells assessed as change in CDC6 gene expression at cytotoxic IC50 measured after 48 hrs […] relative to control", "type": "functional, U-87MG ATCC", "summary_of_the_method": "as §1"}, "[24]": {"assay": "Inhibition of RTK/PI3K/AKT/mTOR signaling in human U87 cells assessed as up regulation of zinc finger protein 217 gene expression at cytotoxic IC50 measured after 48 hrs relative to control", "type": "cell-based", "conditions": "U-87MG ATCC"}, "[25]": {"assay": "Inhibition of RTK/PI3K/AKT/mTOR signaling in human U87 cells assessed as down regulation of EIF1B gene expression at cytotoxic IC50 measured after 48 hrs relative to control", "type": "cell-based", "conditions": "U-87MG ATCC", "summary_of_the_method": "as §2"}, "LN-229": {"tested_on": "LN-229", "assay": "Cell cycle arrest in human LN229 cells assessed as decrease in accumulation at G2/M-phase at cytotoxic IC50 measured after 48 hrs by propidium iodide staining based fluorescence cell imaging analysis", "type": "functional", "summary_of_the_method": "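Cell cycle by PI staining. Cells seeded at 1×10^6 and grown overnight at 37°C, 5% CO₂, then exposed for 48hrs at their IC₅₀ concentration, with DMSO and cisplatin controls. Cells were trypsinized, washed in cold PBS and fixed in 70% ethanol at 4°C for 30 min. They were stained with PI in Triton X-100/RNase for 15 min at 37°C and imaged by fluorescence microscopy. Reported as mean ± S.E.M of triplicates.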"}, "[26]": {"assay": "Inhibition of RTK/PI3K/AKT/mTOR signaling in human U87 cells assessed as up regulation of ADP ribosylation factor like GTPase 6 interacting protein 5 gene expression at cytotoxic IC50 measured after 48 hrs relative to control", "type": "cell-based", "conditions": "U-87MG ATCC", "summary_of_the_method": "as §3"}},
  "note": "Activity calls are given as the source filed them. The rule behind the calls is not given here.",
  "data": [
    {"molecule": "CC(=O)C(=NNc1ccccc1C#N)C(C)=O", "values": [
      {"measurement": "fold change (FC)", "setting": "U-87 MG [1]", "value": 2.317},
      {"measurement": "fold change (FC)", "setting": "U-87 MG [2]", "value": 2.384},
      {"measurement": "log2FC", "setting": "[3]", "value": 0.607},
      {"measurement": "log2FC", "setting": "[4]", "value": -0.716},
      {"measurement": "log2FC", "setting": "[5]", "value": -1.55},
      {"measurement": "log2FC", "setting": "[6]", "value": -0.615},
      {"measurement": "log2FC", "setting": "U-87 MG [7]", "value": -2.899},
      {"measurement": "log2FC", "setting": "[8]", "value": 0.553},
      {"measurement": "IC50", "setting": "U-87 MG [9]", "value": 107, "unit": "µM"},
      {"measurement": "log2FC", "setting": "[10]", "value": 1.04},
      {"measurement": "log2FC", "setting": "[11]", "value": 0.599},
      {"measurement": "fold change (FC)", "setting": "U-87 MG [12]", "value": 1.668},
      {"measurement": "fold change (FC)", "setting": "U-87 MG [13]", "value": 2.057},
      {"measurement": "log2FC", "setting": "[14]", "value": -3.88},
      {"measurement": "Activity", "setting": "U-87 MG [15]", "value": "Active"},
      {"measurement": "fold change (FC)", "setting": "U-87 MG [16]", "value": 1.708},
      {"measurement": "fold change (FC)", "setting": "U-87 MG [17]", "value": 1.392},
      {"measurement": "log2FC", "setting": "[18]", "value": -0.491},
      {"measurement": "log2FC", "setting": "U-87 MG [19]", "value": -3.064},
      {"measurement": "fold change (FC)", "setting": "U-87 MG [20]", "value": 1.949},
      {"measurement": "log2FC", "setting": "U-87 MG [21]", "value": -1.876},
      {"measurement": "log2FC", "setting": "[22]", "value": 0.883},
      {"measurement": "fold change (FC)", "setting": "U-87 MG [23]", "value": 1.009},
      {"measurement": "log2FC", "setting": "[24]", "value": 1.37},
      {"measurement": "log2FC", "setting": "[25]", "value": -0.906},
      {"measurement": "Activity", "setting": "LN-229", "value": "Active"},
      {"measurement": "log2FC", "setting": "[26]", "value": 0.661}
    ]}
  ]
}
